The values below come from publication PMC4838516 (ChemMedChem, 2016).

Molecules are shown by their SMILES. Where two headings read alike, the source gives them in different places.

Test [1] deals with KSHV Pr (Human herpesvirus 8 type P, UniProt Q2HRB6). The experiment in a line: Dose-response kinetic assay of KSHV Pr with fluorogenic P6R substrate. It is filed as biochemical. Particulars: read-out: KSHV Pr IC50. The essentials: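 Manual kinetic dose-response assay on KSHV Pr with the P6R substrate Ac-Pro-Val-Tyr-tBG-Leu-Gln-Ala-(rhodamine110)-dPro, read in a plate reader at ex/em 485/530 nm. IC50 was taken from dose-response curves of enzymatic activity; reported values are means.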
Chain of KSHV Pr (Q2HRB6 1-230): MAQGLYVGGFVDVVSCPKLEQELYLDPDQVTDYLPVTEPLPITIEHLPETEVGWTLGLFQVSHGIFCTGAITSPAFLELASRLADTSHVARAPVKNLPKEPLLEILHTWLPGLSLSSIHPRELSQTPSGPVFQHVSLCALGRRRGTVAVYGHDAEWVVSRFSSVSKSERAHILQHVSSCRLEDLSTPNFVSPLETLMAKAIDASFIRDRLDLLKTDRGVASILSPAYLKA

For test [2], the target named is HCMV Pr (Human cytomegalovirus, UniProt P16753). The experiment in a line: Dose-response kinetic assay of HCMV Pr with ACC tetrapeptide substrate. It is filed as biochemical. Particulars: read-out: HCMV Pr IC50; --- = No quantifiable inhibition. Summed up:
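Manual kinetic fluorescence assay on HCMV Pr using the tetrapeptide Ac-tBG-tBG-Asn(NMe2)-Ala carrying an ACC fluorophore, with ex/em 380/460 nm. Activity was followed over a dilution series of test compound to determine the IC50.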

Chain of HCMV Pr (P16753 1-256): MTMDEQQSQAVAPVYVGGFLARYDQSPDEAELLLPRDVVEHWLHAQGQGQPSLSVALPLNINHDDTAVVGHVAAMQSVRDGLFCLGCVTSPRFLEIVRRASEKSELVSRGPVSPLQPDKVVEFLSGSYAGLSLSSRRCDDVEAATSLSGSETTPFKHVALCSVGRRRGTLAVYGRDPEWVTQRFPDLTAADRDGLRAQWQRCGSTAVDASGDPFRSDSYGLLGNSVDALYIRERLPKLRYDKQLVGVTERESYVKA

By IC50 is commonly meant the concentration that gives 50% inhibition. As for `Nc1nc(-c2ccccc2)cs1` [Fragment 20], the half-inhibitory concentration (IC50) in test [1] is more than 1000 µM; in test [1] (P6R rhodamine110 substrate), more than 500 µM; in test [2], more than 500 µM.
